Results as given in paper PMC9924099 (Journal of medicinal chemistry, 2021).
Read-outs that look alike come from different tables or passages of the source.

Key:
[1] = system: p53^R280K MDA-MB-231 cells; test: WST-1 cell proliferation assay; type: cell-based, human; details: for inhibition of cell proliferation (in words): MDA-MB-231, 24 h or 72 h; for IC50: Homo sapiens, read-out: IC50, inhibition of cell proliferation
[2] = system: p53^R280K MDA-MB-231 cells; test: Annexin V staining; type: cell-based, human; details: MDA-MB-231, 6 μM or 12 μM, 24 h
[3] = system: p53^R273H MDA-MB-468 cells; test: Annexin V staining; type: cell-based, human; details: MDA-MB-468, 6 μM or 12 μM, 24 h
WT p53 MCF-7 cells [4] = test: Annexin V staining; type: cell-based, human; details: MCF-7, 24 h
In short: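 After 24 h exposure to test compound or DMSO, MCF-7 cells (RPMI 1640, 10% FBS, 1% penicillin/streptomycin, 1% L-glutamine) were scraped, PBS-washed and taken up in Annexin V binding buffer. They were stained with fluorochrome-conjugated Annexin V for 15 min at RT in the dark, then PI staining solution was added. Flow cytometry read-out; % Annexin V-positive cells expressed relative to DMSO.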

[5] = biological target: p53^R280K in MDA-MB-231 cells (Homo sapiens, UniProt P04637, R280K); test: Western blot of p53 expression; type: cell-based; details: MDA-MB-231, 6 μM or 12 μM, 24 h
In short: (§1)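 Cells were treated 24 h with 6 μM or 12 μM test compound or DMSO and lysed in NP-40/Tris-Cl pH 8.0 buffer with protease inhibitors. Load on 4–12% SDS-PAGE was 20 μg for MDA-MB-231 and MDA-MB-468 or 50 μg for MCF-7. After PVDF transfer, blots were probed with p53 DO-1 antibody, reprobed for GAPDH as loading control and developed by ECL.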

[6] = biological target: p53^R273H in MDA-MB-468 cells (Homo sapiens, UniProt P04637, R273H); test: Western blot of p53 expression; type: cell-based; details: MDA-MB-468, 6 μM or 12 μM, 24 h
In short: as §1

WT p53 in MCF-7 cells = WT p53 in MCF-7 cells (Homo sapiens, UniProt P04637); test: Western blot of p53 expression; type: cell-based; details: MCF-7, 6 μM or 12 μM, 24 h
In short: as §1

WT p53 MCF-7 cells [7] = test: WST-1 cell proliferation assay; type: cell-based, human; details: MCF-7, 24 h or 72 h; compared to mutant p53 cells
In short: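 WST-1 assay. Test compound in DMSO was added to cells at 40,000 cells/ml, giving 1% DMSO final, and plated at 4,000 cells/well in duplicate; medium-only wells served as background. Incubation was 24 h or 72 h at 37 °C, then WST-1 for 2 h and OD450 read. Proliferation is expressed as % of DMSO control; triplicate experiments. MCF-7 grown in RPMI 1640, MDA-MB-436 in DMEM.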

Log P determination = type: physicochemical; details: octanol/sodium phosphate buffer (pH 7.4)
[8] = system: p53^R273H MDA-MB-468 cells; test: WST-1 cell proliferation assay; type: cell-based, human; details: MDA-MB-468, 24 h or 72 h

## S=C=NC12CC3CC(CC(C3)C1)C2 [Ad-ITC 1, 1-Isothiocyanatoadamantane]
[1]
  inhibition of cell proliferation (in words): failed to show any significant inhibition of cell proliferation
[2]
  increase in Annexin V stained cells compared to DMSO: did not induce significant increase in apoptosis
[3]
  increase in Annexin V stained cells compared to DMSO: did not induce significant increase in apoptosis
WT p53 MCF-7 cells [4]
  increase in Annexin V stained cells compared to DMSO: did not display any significant increase
[5]
  mutant p53 expression (western blot): no depletion
[6]
  mutant p53 expression (western blot): no depletion
WT p53 in MCF-7 cells
  WT p53 expression (western blot): did not decrease WT p53 expression

## S=C=NC1C2CC3CC(C2)CC1C3 (stereo not shown) [Ad-ITC 2, 2-Isothiocyanatoadamantane]
[1]
  inhibition of cell proliferation (in words): failed to show any significant inhibition of cell proliferation

## S=C=NCC12CC3CC(CC(C3)C1)C2 [Ad-ITC 3, 1-Isothiocyanatomethyladamantane]
[1]; MDA-MB-231, 24 h
  IC50: 24 to 48 µM
[1]; MDA-MB-231, 72 h
  IC50: 24 to 48 µM
[1]
  inhibition of cell proliferation (in words): dose-dependent activity
WT p53 MCF-7 cells [7]
  inhibition of cell proliferation / sensitivity (in words): remarkably less sensitive
[2]
  increase in Annexin V stained cells compared to DMSO: 2.0-5.1 fold
[3]
  increase in Annexin V stained cells compared to DMSO: 2.0-5.1 fold
WT p53 MCF-7 cells [4]
  increase in Annexin V stained cells compared to DMSO: did not display any significant increase
[5]
  mutant p53 expression (western blot): differential decrease in the expression of mutant p53
[6]
  mutant p53 expression (western blot): differential decrease in the expression of mutant p53
WT p53 in MCF-7 cells
  WT p53 expression (western blot): did not decrease WT p53 expression

## CC(N=C=S)C12CC3CC(CC(C3)C1)C2 (stereo not shown) [Ad-ITC 4, 1-Isothiocyanato-1-(adamantan-1-yl)ethane]
[1]
  inhibition of cell proliferation (in words): did not show any significant inhibition

## S=C=NCCC12CC3CC(CC(C3)C1)C2 [Ad-ITC 5, 1-Isothiocyanato-2-(adamantan-1-yl)ethane]
[1]; MDA-MB-231, 24 h
  IC50: 24 to 48 µM
[1]; MDA-MB-231, 72 h
  IC50: 12 to 24 µM
WT p53 MCF-7 cells [7]
  inhibition of cell proliferation / sensitivity (in words): did not inhibit MCF-7 cell proliferation
Log P determination
  logP at 18 h: 4.76
WT p53 MCF-7 cells [4]
  increase in Annexin V stained cells compared to DMSO: did not display any significant increase
[5]
  mutant p53 expression (western blot): differential decrease in the expression of mutant p53
[6]
  mutant p53 expression (western blot): differential decrease in the expression of mutant p53
WT p53 in MCF-7 cells
  WT p53 expression (western blot): did not decrease WT p53 expression

## S=C=Nc1ccc(C23CC4CC(CC(C4)C2)C3)cc1 [Ad-ITC 7, 1-(4-Isothiocyanatophenyl)adamantane]
[1]
  inhibition of cell proliferation (in words): significantly less potent than Ad-ITCs 3, 5, and 6

## S=C=NCCOC12CC3CC(CC(C3)C1)C2 [Ad-ITC 8, 1-(2-Isothiocyanatoethoxy)adamantane]
[1]
  inhibition of cell proliferation (in words): not active in vitro
Log P determination
  logP at 18 h: 4.42

## CC(C)(COC12CC3CC(CC(C3)C1)C2)N=C=S [Ad-ITC 9, 1-(2-Isothiocyanato-2-methylpropoxy)adamantane]
[1]
  inhibition of cell proliferation (in words): not active in vitro

## CCCC(CN=C=S)C1C2CC3CC(C2)CC1C3 (stereo not shown) [Ad-ITC 10, 2-(1-Isothiocyanatopentan-2-yl)adamantane]
[1]
  inhibition of cell proliferation (in words): did not show any significant inhibition

## CC12CC3CC(C)(C1)CC(N=C=S)(C3)C2 [Ad-ITC 11, 1-Isothiocyanato-3,5-dimethyladamantane]
[1]
  inhibition of cell proliferation (in words): failed to show any significant inhibition of cell proliferation

## O=C(CC12CC3CC(CC(C3)C1)C2)N=C=S [Ad-ITC 12, 2-(Adamantan-1-yl)acetyl isothiocyanate]
[1]
  inhibition of cell proliferation (in words): failed to inhibit the cell proliferation

## O=C1CNC(=S)N1CCC12CC3CC(CC(C3)C1)C2 [Ad-compound 13, 3-(2-(Adamantan-1-yl)ethyl)-2-thioxoimidazolidin-4-one]
[1]
  inhibition of cell proliferation (in words): did not inhibit the proliferation
[8]
  inhibition of cell proliferation (in words): did not inhibit MDA-MB-468 cells proliferation
WT p53 MCF-7 cells [7]
  inhibition of cell proliferation / sensitivity (in words): did not inhibit MCF-7 cell proliferation
[2]
  increase in Annexin V stained cells compared to DMSO: did not induce significant increase in apoptosis
[3]
  increase in Annexin V stained cells compared to DMSO: did not induce significant increase in apoptosis
WT p53 MCF-7 cells [4]
  increase in Annexin V stained cells compared to DMSO: did not display any significant increase
[5]
  mutant p53 expression (western blot): failed to affect mutant p53 expression
[6]
  mutant p53 expression (western blot): failed to affect mutant p53 expression
WT p53 in MCF-7 cells
  WT p53 expression (western blot): did not decrease WT p53 expression

## C1C2CC3CC1CC(C2)C3 [adamantane, Adamantane, reference compound]
[1]
  inhibition of cell proliferation (in words): did not inhibit MDA-MB-231 cells proliferation
[8]
  inhibition of cell proliferation (in words): did not inhibit MDA-MB-468 cells proliferation
WT p53 MCF-7 cells [7]
  inhibition of cell proliferation / sensitivity (in words): did not inhibit MCF-7 cell proliferation
